Assay results reported in ChEMBL document CHEMBL1138265, “In vivo anti-Chagas vinylthio-, vinylsulfinyl-, and vinylsulfonylbenzofuroxan derivatives” (J Med Chem, 2007).
The source made the active and inactive calls. The rule behind the calls is not given here.

How the values were obtained:
Trypanosoma cruzi [1] = assay: Antitrypanosomal activity against Trypanosoma cruzi CL Brener; assay type: functional, organism-based
Summary of the method: (§1)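 Epimastigotes from 5-day stationary culture inoculated at 1 × 10^6 cells/mL into medium with compound added from DMSO stock (final DMSO ≤0.4%; control 0.4% DMSO, no compound). Growth followed by A600; % inhibition from day 0 and day 5 absorbance versus control. IC50 = concentration reducing the day-5 absorbance ratio to 50%. Single-dose screen at 25 µM. Means of three experiments.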

[2] = Selectivity index, ratio of IC50 for human THP1 cells to IC50 for Trypanosoma cruzi Y; assay type: functional, THP-1
THP-1 = assay: Cytotoxicity against human THP1 cells after 48 hrs; assay type: cell-based; details: THP-1, 48 h
Summary of the method: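 THP-1 human macrophages in RPMI 1640 with 20% heat-inactivated FCS, left to attach 48 h at 37 °C, 5% CO2. Exposed to compounds at 25-1000 µM for 48 h, washed, then MTT 0.4 mg/mL for 3 h. Formazan dissolved in DMSO and read at OD595; % cytotoxicity corrected for compound-in-medium blanks. Triplicates per concentration, six growth controls; mean of two experiments.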

Trypanosoma cruzi [3] = assay: Antitrypanosomal activity against Trypanosoma cruzi Tulahuen 2; assay type: functional, organism-based; summary of the method: as §1
Trypanosoma cruzi [4] = assay: Antitrypanosomal activity against Trypanosoma cruzi Y; assay type: functional, organism-based; summary of the method: as §1
[5] = Selectivity index, ratio of IC50 for human THP1 cells to IC50 for Trypanosoma cruzi Tulahuen 2; assay type: functional, THP-1
[6] = Selectivity index, ratio of IC50 for human THP1 cells to IC50 for Trypanosoma cruzi CL Brener; assay type: functional, THP-1
[7] = target: Trypanothione reductase (Trypanosoma cruzi) (UniProt P28593); assay: Inhibition of Trypanosoma cruzi trypanothione reductase assessed as volume activity per min at 100 uM after 1 hr
Summary of the method: (§2)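 Time-dependent inactivation: 170 mU recombinant TR incubated at 25 °C in 40 mM HEPES, 1 mM EDTA, pH 7.5 with 100 µM inhibitor, with or without 160 µM NADPH, for 0-24 h. Aliquots diluted 200-fold and residual activity measured in the standard NADPH/TS2 assay at 340 nm. Controls: TR plus NADPH with DMSO, and TR plus inhibitor.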

[8] = target: Cruzipain (Trypanosoma cruzi) (UniProt P25779); assay: Inhibition of Trypanosoma cruzi Tulahuen 2 cruzipain at 50 uM
Summary of the method: (§3)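 Cruzipain purified from Tulahuen 2 epimastigotes by ConA-Sepharose affinity chromatography. Assayed in 50 mM Tris-acetate pH 8.0 with 0.3 mM Bz-Pro-Phe-Arg-pNA and 10 mM β-mercaptoethanol, A410 followed at 30 °C. Inhibitors added in DMSO, controls with matching DMSO, E-64 as reference. Tested at 10-100 µM; means of at least two measurements.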

[9] = target: Cruzipain (Trypanosoma cruzi) (UniProt P25779); assay: Inhibition of Trypanosoma cruzi Tulahuen 2 cruzipain at 10 uM; summary of the method: as §3
[10] = target: Trypanothione reductase (Trypanosoma cruzi) (UniProt P28593); assay: Inhibition of Trypanosoma cruzi trypanothione reductase assessed as volume activity per min at 100 uM in presence of NADPH; summary of the method: as §2
Trypanosoma cruzi [11] = assay: Antitrypanosomal activity against Trypanosoma cruzi Tulahuen 2 infected Swiss mouse model of Chagas disease at 60 mg/kg, po after 35 days post infection
Mus musculus = assay: Toxicity in Trypanosoma cruzi Tulahuen 2 infected Swiss mouse model of Chagas disease at 60 mg/kg, po; details: in vivo
[12] = target: Trypanothione reductase (Trypanosoma cruzi) (UniProt P28593); assay: Inhibition of Trypanosoma cruzi trypanothione reductase at 100 uM
[13] = target: Trypanothione reductase (Trypanosoma cruzi) (UniProt P28593); assay: Inhibition of Trypanosoma cruzi trypanothione reductase assessed as volume activity per min at 100 uM after 4 hrs; summary of the method: as §2
[14] = target: Cruzipain (Trypanosoma cruzi) (UniProt P25779); assay: Inhibition of Trypanosoma cruzi Tulahuen 2 cruzipain at 20 uM; summary of the method: as §3
[15] = target: Trypanothione reductase (Trypanosoma cruzi) (UniProt P28593); assay: Inhibition of Trypanosoma cruzi trypanothione reductase assessed as volume activity per min at 100 uM in presence of NADPH after 1 hr; summary of the method: as §2
[16] = target: Cruzipain (Trypanosoma cruzi) (UniProt P25779); assay: Inhibition of Trypanosoma cruzi Tulahuen 2 cruzipain at 100 uM; summary of the method: as §3
Trypanosoma cruzi [17] = assay: Antitrypanosomal activity against Trypanosoma cruzi Tulahuen 2 infected Swiss mouse model of Chagas disease at 60 mg/kg, po after 41 days post infection
[18] = target: Trypanothione reductase (Trypanosoma cruzi) (UniProt P28593); assay: Inhibition of Trypanosoma cruzi trypanothione reductase assessed as volume activity per minute at 100 uM
[19] = target: Trypanothione reductase (Trypanosoma cruzi) (UniProt P28593); assay: Inhibition of Trypanosoma cruzi trypanothione reductase assessed as volume activity per min at 100 uM in presence of NADPH after 4 hrs; summary of the method: as §2
[20] = target: Cruzipain (Trypanosoma cruzi) (UniProt P25779); assay: Inhibition of Trypanosoma cruzi Tulahuen 2 cruzipain at 25 uM; summary of the method: as §3

Chain of Trypanothione reductase (Trypanosoma cruzi) (P28593 whole entry, looked up): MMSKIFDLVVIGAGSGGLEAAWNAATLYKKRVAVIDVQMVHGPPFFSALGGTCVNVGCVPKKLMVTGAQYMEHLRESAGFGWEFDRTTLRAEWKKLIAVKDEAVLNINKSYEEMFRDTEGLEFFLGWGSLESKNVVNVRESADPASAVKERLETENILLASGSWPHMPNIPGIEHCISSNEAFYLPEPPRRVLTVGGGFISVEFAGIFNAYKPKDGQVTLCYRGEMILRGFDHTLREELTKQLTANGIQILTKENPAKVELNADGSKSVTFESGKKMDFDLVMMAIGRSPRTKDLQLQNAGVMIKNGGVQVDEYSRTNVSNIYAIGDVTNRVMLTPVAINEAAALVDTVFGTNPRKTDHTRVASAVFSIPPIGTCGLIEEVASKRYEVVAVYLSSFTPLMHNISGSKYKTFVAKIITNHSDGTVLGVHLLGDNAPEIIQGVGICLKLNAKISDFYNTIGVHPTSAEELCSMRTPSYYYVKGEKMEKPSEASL
Chain of Cruzipain (Trypanosoma cruzi) (P25779 123-467 limits assumed): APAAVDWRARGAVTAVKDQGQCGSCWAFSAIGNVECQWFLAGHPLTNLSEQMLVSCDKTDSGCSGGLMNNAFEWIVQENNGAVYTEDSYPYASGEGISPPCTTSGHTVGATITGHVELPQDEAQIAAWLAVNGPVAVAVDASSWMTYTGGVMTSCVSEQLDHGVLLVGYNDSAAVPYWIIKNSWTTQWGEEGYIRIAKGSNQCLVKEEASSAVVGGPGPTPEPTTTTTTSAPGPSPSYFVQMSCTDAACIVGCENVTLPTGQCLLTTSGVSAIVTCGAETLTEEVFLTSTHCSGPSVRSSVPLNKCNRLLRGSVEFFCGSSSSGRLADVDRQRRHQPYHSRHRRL

SMILES | IC50 (Trypanosoma cruzi [1]) [µM] | Ratio IC50 [2] | IC50 (THP-1) [µM] | IC50 (Trypanosoma cruzi [3]) [µM] | IC50 (Trypanosoma cruzi [4]) [µM] | Ratio IC50 [5] | Ratio IC50 [6] | inhibition [8] [%] | inhibition [9] [%] | Activity (Mus musculus) | further results
CC(=O)N1CCN(c2ccc(OCC3COC(Cn4ccnc4)(c4ccc(Cl)cc4Cl)O3)cc2)CC1 (stereo not drawn) [KETOCONAZOLE] | 5 | 4.5 | 44 | 10 | 9.8 | 4.4 | 8.8 | – | – | – | –
CN(C/C=C/C#CC(C)(C)C)Cc1cccc2ccccc12 [TERBINAFINE] | 42 | 7.4 | 329 | 17.1 | 44.7 | 19.3 | 7.8 | – | – | – | –
CC1CS(=O)(=O)CCN1/N=C/c1ccc([N+](=O)[O-])o1 (stereo not drawn) [NIFURTIMOX] | 8.5 | – | – | 7.7 | 6.5 | – | – | – | – | – | –
[O-][n+]1onc2cc(/C=C/[S+]([O-])c3ccccc3)ccc21 (stereo not drawn) | 15.1 | 14.1 | 124 | 2.6 | 8.8 | 47.7 | 8.2 | 24 | 2 | Non-toxic | deltaA [7]: 0.086; deltaA [10]: 0.103; Activity (Trypanosoma cruzi [11]): Active; inhibition [12]: 13%; deltaA [13]: 0.091; inhibition [14]: 0%; deltaA [15]: 0.105; inhibition [16]: 12%; Activity (Trypanosoma cruzi [17]): Active; deltaA [18]: 0.104; deltaA [19]: 0.105
[O-][n+]1onc2cc(/C=C/Sc3ccccc3)ccc21 | 4.7 | – | – | 2.6 | 7.6 | – | – | 25 | 0 | Non-toxic | Activity (Trypanosoma cruzi [11]): Active; inhibition [20]: 15%; Activity (Trypanosoma cruzi [17]): Active
O=C(Cn1ccnc1[N+](=O)[O-])NCc1ccccc1 [BENZNIDAZOLE] | 4.5 | – | – | 7.4 | 3.8 | – | – | – | – | Non-toxic | –
[O-][n+]1onc2cc(/C=C\c3ccccc3)ccc21 | 15.7 | 7 | 62.6 | 7 | 9 | 8.9 | 4 | 20 | 19 | – | inhibition [14]: 11%; inhibition [16]: 44%
CC(C)C[C@H](NC(=O)[C@H]1O[C@@H]1C(=O)O)C(=O)NCCCCN=C(N)N | – | – | – | – | – | – | – | – | 100 | – | –
